Published values from different studies.
Lines come from different studies, so protocols differ.
HDAC9: Histone deacetylase 9 (HDAC9, Homo sapiens, UniProt Q9UKV0)
ADRB1: Beta-1 adrenergic receptor (ADRB1, Homo sapiens, UniProt P08588)
PKN1: Serine/threonine-protein kinase N1 (PKN1, Homo sapiens, UniProt Q16512)

SMILES | target | effect on | action | technique | concentration | quantity | result
O=C(NO)c1cncc(OS(=O)(=O)Oc2ccc(-n3ccnc3)cc2)c1 | HDAC9 | enzyme activity | inhibitor | fluorescence | 10 µM | inhibition | 49%
CNc1ncc2c(/C=C/C(=O)N3CCC(OC)CC3)nn(Cc3cccc(C(F)(F)F)c3)c2n1 | Cyclin-dependent kinase 18, with cyclin Y (CDK18, Homo sapiens, UniProt Q07002) | enzyme activity | inhibitor | radiometric | 1 µM | remaining activity | 99%
Cc1cc([C@@H](C)Nc2ccccc2C(=O)O)c2nc(N3CCC(F)(F)CC3)c(C#N)c(=O)n2c1 | NUAK family SNF1-like kinase 2 (NUAK2, Homo sapiens, UniProt Q9H093) | binding | – | competition with immobilised ligand | 10 µM | remaining binding | 70%
CC(C)OC(=O)CNc1cccc(CN(Cc2ccc(-n3cccn3)cc2)S(=O)(=O)c2cccnc2)n1 | ADRB1 | ligand displacement | – | radioligand | 10 µM | inhibition | 0%
N=c1c[n+](N2CCOCC2)[n-]o1 | NAD-dependent protein deacylase sirtuin-5, mitochondrial (SIRT5, Homo sapiens, UniProt Q9NXA8) | enzyme activity | inhibitor | – | – | KI (inactivation) | 4 µM
C=CC(=O)N1CCC(COCC(=O)N2CCN(c3nc(-c4cnc(N)nc4C(F)F)nc(N4CCOC[C@@H]4C)n3)CC2)CC1 | PKN1 | binding | – | competition with immobilised ligand | 1 µM | remaining binding | 100%
O=C(O)CNc1cccc(CN(Cc2ccc(-n3cccn3)cc2)S(=O)(=O)c2cccnc2)n1 | ADRB1 | ligand displacement | – | radioligand | 10 µM | inhibition | 2%
O=C(NO)c1cc(F)cc(OS(=O)(=O)Oc2ccccc2)c1 | HDAC9 | enzyme activity | inhibitor | fluorescence | 10 µM | inhibition | 33%
C[C@H]1O[C@H](O[C@H]2[C@H](O)[C@@H](O)[C@@H](O[C@H]3[C@H](O)[C@@H](O)C(O)O[C@@H]3CO)O[C@@H]2CO)[C@H](O)[C@@H](O)[C@@H]1N[C@H]1C=C(CO)[C@@H](O)[C@H](O)[C@H]1O (some centres unmarked) | Pancreatic alpha-amylase (Homo sapiens, UniProt P04746) | enzyme activity | inhibitor | – | 200 µg/mL | inhibition | 97.5%
O=C(/C=C/c1cccc(OS(=O)(=O)Oc2ccc(C(F)(F)F)cc2)c1)NO | HDAC9 | enzyme activity | inhibitor | fluorescence | 10 µM | inhibition | 13%
COc1cc(-c2cncc3c2CN(C)Cc2cc(N4CCNCC4)ccc2-3)cc(OC)c1OC | PKN1 | enzyme activity | inhibitor | – | 1 µM | remaining activity | 102%
